Assay outcomes deposited in PubChem BioAssay by Broad Institute.
E-sel inducer: E-selectin induction on HUVECs; P16581; HUVEC E-selectin immunofluorescence imaging; normalized: neutral wells 0, TNF-alpha wells 100; activation, % at 7.58 µM; hit rate 0.37% among 260,000; AID 686992;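 active = mean E-selectin-positive cell signal at least 10% of the positive control, reached in at least 60% of replicates, without over 20% cell loss; inconclusive = no rule given, readout overlaps actives, possibly toxicity-flagged; inactive = the rest, including those meeting only one limit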
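Read-out: % PE-positive cells | Test system: HUVEC | Doses: One compound dose added by pin transfer | Buffer or medium: EGM-2 over gelatin coat | Signal: Immunofluorescence imaging | Benchmarks: TNF-alpha, DMSO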
DENV2 CPE: DENV2-induced cell death inhibition; DENV2-infected cells, cytopathic effect rescue, plate reader; CPE inhibition, % at 9.99 µM; hit rate 1.7% among 350,000; in the data active = CPE inhibition above about 20%, passing the limit was not always enough; inconclusive = no clear call, values can overlap the other calls; tested in BHK-21 cells;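 also: 0% = median of neutral control wells and 100% = median of positive control wells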
SIRT5 block: sirtuin-5 (human) deacylase inhibition. Purified SirT5, succinyl-peptide AMC, trypsin-coupled fluorescence. inhibition, % at 15 µM. hit rate 1.1% among 330,000. AID 652115; in the data active = inhibition above about 15%; inconclusive = no clear call, values can overlap the other calls
Target sequence (Q9NXA8 whole entry, looked up): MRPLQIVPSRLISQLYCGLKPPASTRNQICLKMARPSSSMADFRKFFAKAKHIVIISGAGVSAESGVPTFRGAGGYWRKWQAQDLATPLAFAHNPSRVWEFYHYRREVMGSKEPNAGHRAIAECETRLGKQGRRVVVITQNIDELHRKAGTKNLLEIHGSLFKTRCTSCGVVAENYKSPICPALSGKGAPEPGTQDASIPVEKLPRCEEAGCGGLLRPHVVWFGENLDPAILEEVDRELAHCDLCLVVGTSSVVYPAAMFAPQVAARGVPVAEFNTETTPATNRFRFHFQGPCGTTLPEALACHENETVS
Starred values were filed as active, the others as inactive; ? = inconclusive; / = no result given. Shown are actives, neighbours in structure and some others; about 2.8% of the full set was active somewhere.

SMILES	E-sel inducer	DENV2 CPE	SIRT5 block
CC1CCN(S(=O)(=O)c2ccc(C(=O)Nc3nnc(-c4ccco4)o3)cc2)CC1	-1	90*	-2
COc1ccc(S(=O)(=O)N(C)C[C@H]2Oc3c(NC(=O)c4cc(C)nn4C)cccc3C(=O)N([C@H](C)CO)C[C@@H]2C)cc1	0	7	0
CS(=O)(=O)N1CCc2cc(C(=O)N3CCN(c4ccccc4)CC3)ccc21	0	23*	-3
O=C(NCc1ccc(F)cc1)C1CCCN(S(=O)(=O)c2ccc(-n3cnnn3)cc2)C1 (stereo not drawn)	/	-3	0
COc1ccc(NC(=O)Nc2ccc3c(c2)C(=O)N([C@H](C)CO)C[C@H](C)[C@@H](CN(C)C(=O)Nc2ccc(C(F)(F)F)cc2)OCCCC[C@@H](C)O3)cc1	25	?	1
COCC(=O)N1C[C@@H](C)[C@@H](OC)CN(C)C(=O)c2cc(NC(=O)c3ccc(OC)cc3)ccc2OC[C@@H]1C	6	2	-4
CCCN(C)C[C@H]1Oc2cc(C#C[C@H](C)O)ccc2S(=O)(=O)N([C@@H](C)CO)C[C@H]1C	0	3	0
CO[C@H]1CN(C)C(=O)c2ccc(NC(=O)C3CC3)cc2OC[C@H](C)N(CC2CC2)C[C@@H]1C	0	-6	/
C[C@H](CO)N1C[C@H](C)[C@H](CN(C)S(=O)(=O)c2cccs2)OCCCC[C@H](C)Oc2ccc(NC(=O)NC3CCCCC3)cc2C1=O	0	12	/
CC(C)NC(=O)Nc1cccc2c1O[C@@H](CN(C)Cc1ccc(C(F)(F)F)cc1)[C@H](C)CN([C@H](C)CO)C2=O	29*	3	5
Cc1ccc(C(=O)c2ccc(C)cc2)cc1	3	-11	-5
CCN(C[C@H]1[C@@H](c2ccc(-c3ccccc3F)cc2)[C@@H](CO)N1C(C)=O)C(C)=O	0	5	22*
C[C@@H]1CCCCO[C@@H](CN(C)C(=O)Nc2ccc3c(c2)OCO3)[C@@H](C)CN([C@@H](C)CO)C(=O)c2cc(NC(=O)Nc3cccc4ccccc34)ccc2O1	0	61*	4
O=C1[C@@H](Oc2ccccc2)[C@@H](c2ccncc2)N1c1ccccc1	/	47*	0
C=CC[C@@H](CC(=O)N[C@@H](CO)Cc1ccccc1)C(=O)N[C@H](COC(=O)[C@@H](CC=C)CC(=O)OC(C)(C)C)Cc1ccccc1	0	-9	/
COc1ccc(CN(C)C[C@H]2Oc3ccc(NC(=O)c4ccncc4)cc3CC(=O)N([C@H](C)CO)C[C@H]2C)cc1	0	0	-7
C[C@H]1CN([C@@H](C)CO)C(=O)c2cc(-c3cccnc3)cnc2O[C@@H]1CN(C)C(=O)Cc1cccnc1	0	1	1
C[C@@H]1CN([C@H](C)CO)C(=O)c2cc(/C=C/c3ccccc3)cnc2O[C@@H]1CN(C)C(=O)NC1CCCCC1	0	2	-8
C[C@H](CO)N1C[C@H](C)[C@@H](CN(C)S(=O)(=O)c2ccc(Cl)cc2)Oc2ccc(NC(=O)Cc3ccccc3)cc2CC1=O	-26	-7	3
Cc1ccc(S(=O)(=O)Nc2ccc3c(c2)CC(=O)N([C@H](C)CO)C[C@H](C)[C@@H](CN(C)C(=O)Nc2ccccc2)O3)cc1	/	-8	2
C[C@H]1CN([C@@H](C)CO)S(=O)(=O)c2ccc(C#Cc3ccc(F)cc3)cc2O[C@H]1CN(C)CC1CC1	0	-4	10
CC(C)C#Cc1ccc([C@H]2[C@@H](CO)N3C(=O)CN(C(=O)C4CCCCC4)C[C@H]23)cc1	0	-9	1
O=C(Cc1nnc(NC(=O)Nc2ccccc2)s1)NCc1ccccc1	/	2	-3
FC(F)(F)c1ccc(Oc2ccc3ccccc3c2Br)nc1	/	-7	24*
O=C(N[C@@H]1CC[C@@H](CCNS(=O)(=O)c2ccccc2)O[C@H]1CO)c1cccc(F)c1	0	-2	2
SMILES	E-sel inducer	DENV2 CPE	SIRT5 block
CCN(C[C@H]1[C@@H](c2ccc(-c3ccccc3)cc2)[C@@H](CO)N1C(C)=O)C(C)=O	0	9	-1
COc1ccc(NC(=O)N2CC(=O)N3[C@@H](CO)[C@H](c4ccc(C5=CCCC5)cc4)[C@@H]3C2)cc1	-1	-6	3
C[C@@H]1CN([C@@H](C)CO)C(=O)c2cc(NC(=O)c3ccccc3)ccc2O[C@@H](C)CCCCO[C@H]1CN(C)C(=O)Nc1cccc2ccccc12	/	4	4
COc1ccc(NC(=O)N(C)C[C@H]2Oc3ccc(NC(=O)C4CC4)cc3CC(=O)N([C@H](C)CO)C[C@H]2C)cc1	0	-4	-5.8*
COc1ccc(-c2ccc3n(c2=O)C[C@@H]2[C@@H](CO)[C@H](C(=O)N(C)C)[C@H]3N2C(=O)c2cnccn2)cc1	0	/	/
O=C(c1ccc(F)cc1)N1CC(=O)N2[C@H](CO)[C@H](c3ccc(-c4ccccc4)cc3)[C@H]2C1	0	24*	-1
COCCNC(=O)[C@H]1[C@H](CO)[C@H]2Cn3c(ccc(-c4ccc(OC)cc4)c3=O)[C@@H]1N2C(=O)NC(C)C	0	-5	-84
C[C@@H]1CCCCO[C@@H](CN(C)Cc2ccc(C(=O)O)cc2)[C@H](C)CN([C@@H](C)CO)C(=O)c2cc(NS(C)(=O)=O)ccc2O1	0	-6	-2
COc1ccccc1-c1cc(C(=O)NC(C)C)no1	/	2	22*
CCNC(=O)c1cc2c(c(-c3cccc(-c4cc5ccccc5o4)c3)n1)[C@H](CCO)N(C(=O)NC(C)C)C2	-4	3	-1
CCN1[C@@H]2c3ccc(/C=C/c4ccccc4)c(=O)n3C[C@@H]2[C@@H](CO)[C@@H]1C(=O)N(C)C	0	1	-6
C/C(=N\NC(N)=O)c1ccc(-n2ccnc2)cc1	-1	-1	22*
CC(=O)Oc1ccccc1C(=O)OCO/N=[N+](\[O-])N1CCC[C@H]1C(=O)O	/	-2	-21
O=C(C[n+]1ccsc1)c1ccccc1	-1	31*	2
O=S(=O)(c1ccccc1F)N1CCCCN2[C@H](C1)[C@@H](c1ccc(-c3ccccc3)cc1)[C@@H]2CO	/	4	0
CCCNC(=O)[C@@H]1[C@@H](CO)[C@@H]2Cn3c(ccc(C4=CCCCC4)c3=O)[C@H]1N2Cc1cocn1	0	19	-9
COc1ccccc1S(=O)(=O)N[C@@H]1CC[C@H](CC(=O)NCc2cccc(F)c2)O[C@@H]1CO	-1	1	-1
C[C@H]1CN([C@@H](C)CO)S(=O)(=O)c2ccc(C#CC3CCCC3)cc2O[C@H]1CN(C)C(=O)Cc1ccccc1	0	-2	17*
CC(C)NC(=O)Nc1ccc2c(c1)C(=O)N([C@@H](C)CO)C[C@H](C)[C@@H](CN(C)C(=O)Nc1ccc3c(c1)OCO3)O2	0	21*	-3
COc1ccc(NC(=O)Nc2ccc3c(c2)C(=O)N([C@@H](C)CO)C[C@H](C)[C@@H](CN(C)C(=O)CCC(F)(F)F)OCCCC[C@H](C)O3)cc1	2	?	/
COc1ccccc1-c1ccc2c(c1)[C@H]1[C@H](CCN1S(=O)(=O)c1cccc(F)c1)[C@@H](CO)N2	-1	/	/
